ChEMBL document CHEMBL1122517, “2-Phenylindoles. Relationship between structure, estrogen receptor affinity, and mammary tumor inhibiting activity in the rat” (1984)
Where “and” joins values, the source holds several entries; their conditions need not be identical. Equal values may be shown once. One block for each compound: values may come before it.

Experiments:
[1] = target: T1, Estrogen receptor (Mus musculus) (UniProt O08537+P19785); assay: Anti-uterotrophic activity in mice as uterus dry weight (mg)/body weight (g) *100 at 5 ug dose; type: functional, tissue-based
Outline: (§1)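 Immature female NMRI mice, 19 days old, groups of 10, given sc injections on 3 consecutive days. Each injection held 0.4 μg estrone plus the indole dose per animal, in olive oil (50 μL). Killed 24 h after the last injection. Uteri were fixed in Bouin solution, washed, and dried 24 h at 100 °C. Read-out was uterine dry weight (mg)/body weight (g) × 100, mean ± SD.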

Rattus norvegicus [2] = species on record: Rattus norvegicus; assay: Percent unchanged DMBA-induced mammary carcinoma tumors in rats at 1.8 mg dose; type: functional
Outline: (§2)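 Female Sprague-Dawley rats, 50 days old, given a single 20 mg DMBA dose in 1 mL olive oil by gavage. Rats were palpated twice weekly from day 30, and those without tumors by day 70 were discarded. Rats were randomized once tumor area exceeded 140 mm². Drug dose was per kg in olive oil (1 mL/kg) sc, single dose Mon–Thu and double dose Fri. Tumor area (caliper, two perpendicular axes) and body weight were measured twice weekly.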

Rattus norvegicus [3] = species on record: Rattus norvegicus; assay: Percent progressive DMBA-induced mammary carcinoma tumors in rats at 1.8 mg dose; type: functional; outline: as §2
[4] = target: T1, Estrogen receptor (Mus musculus); assay: Percentage inhibition of uterotrophic activity at 25 ug dose; type: functional
Outline: (§3)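 Antiuterotrophic test in immature 19-day-old female NMRI mice (n=10), dosed sc on 3 consecutive days with 0.4 µg estrone per animal per day plus compound in olive oil. Uterine dry weight/body weight ×100 was read 24 h after the last dose. Inhibition % = 100 − [(E_S,T − E_V)/(E_S − E_V)]×100.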

Rattus norvegicus [5] = species on record: Rattus norvegicus; assay: Number of DMBA-induced mammary carcinoma tumors in rats at 1.8 mg dose; type: functional
Outline: (§4)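 DMBA-induced tumors in Sprague-Dawley rats, entered when tumor area exceeded 140 mm². Dose per kg was given sc in olive oil, daily Monday to Thursday with a double dose Friday. Tumors were measured by calipers twice weekly. Tumor number was counted at the start of the test. Complete remission meant the tumor was no longer palpable. Partial remission meant reduction to ≤50% of initial size. New tumor appearance was recorded.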

[6] = target: T1, Estrogen receptor (Mus musculus); assay: Uterotrophic activity in mice as uterus dry weight (mg)/body weight (g) *100 at 125 ug dose; type: functional, tissue-based
Outline: (§5)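 Immature 19-day-old female NMRI mice, groups of 10. Compound dose per animal in olive oil (50 µL) sc on 3 consecutive days. Mice were killed 24 h after the last injection. Uteri were Bouin-fixed 20 h, cleaned, washed with alcoholic LiCl, and dried at 100 °C for 24 h. Effect = uterine dry weight (mg)/body weight (g) ×100; mean ± SD.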

[7] = target: T1, Estrogen receptor (Mus musculus); assay: Uterotrophic activity in mice as uterus dry weight (mg)/body weight (g) *100 at 5 ug dose; type: functional, tissue-based; outline: as §5
[8] = target: T1, Estrogen receptor (Mus musculus); assay: Percentage inhibition of uterotrophic activity at 125 ug dose; type: functional; outline: as §3
Rattus norvegicus [9] = species on record: Rattus norvegicus; assay: Partial remission (%) of DMBA-induced mammary carcinoma tumors in rats at 1.8 mg dose; type: functional; outline: as §4
[10] = target: T1, Estrogen receptor (Mus musculus); assay: Anti-uterotrophic activity in mice as uterus dry weight (mg)/body weight (g) *100 at 125 ug dose; type: functional, tissue-based; outline: as §1
[11] = target: T1, Estrogen receptor (Mus musculus); assay: Anti-uterotrophic activity in mice as uterus dry weight (mg)/body weight (g) *100 at 1 ug dose; type: functional, tissue-based; outline: as §1
[12] = target: T1, Estrogen receptor (Mus musculus); assay: Anti-uterotrophic activity in mice as uterus dry weight (mg)/body weight (g) *100 at 25 ug dose; type: functional, tissue-based; outline: as §1
Rattus norvegicus [13] = species on record: Rattus norvegicus; assay: Formation of new DMBA-induced mammary carcinoma tumors in rats at 1.8 mg dose; type: functional; outline: as §4
[14] = target: T1, Estrogen receptor (Mus musculus); assay: Uterotrophic activity in mice as uterus dry weight (mg)/body weight (g) *100 at 1 ug dose; type: functional, tissue-based; outline: as §5
Rattus norvegicus [15] = species on record: Rattus norvegicus; assay: Change in DMBA-induced mammary carcinoma tumor area in rats at 1.8 mg dose; -75-656; type: functional
Outline: (§6)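 Female Sprague-Dawley rats got one 20 mg DMBA dose by gavage at 50 days old and were palpated twice weekly from day 30. Rats were randomized once tumor area exceeded 140 mm². Dose (per kg) was given sc in olive oil, once daily Monday to Thursday and doubled on Friday. Tumor area was taken from caliper measurements of two perpendicular axes, twice weekly. Change per animal is given as median % and range.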

Rattus norvegicus [16] = species on record: Rattus norvegicus; assay: Change in body weight of DMBA-induced mammary carcinoma tumor bearing rats at 1.8 mg dose; type: functional
Outline: (§7)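 DMBA-induced tumor-bearing Sprague-Dawley rats (20 mg DMBA by gavage at 50 days old), randomized when tumor area exceeded 140 mm². Dose per kg was given sc in olive oil, single dose daily Monday to Thursday, double dose Friday. Body weight was measured twice weekly. Read-out was % change in body weight.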

[17] = target: T1, Estrogen receptor (Mus musculus); assay: Uterotrophic activity in mice as uterus dry weight (mg)/body weight (g) *100 at 25 ug dose; type: functional, tissue-based; outline: as §5
Rattus norvegicus [18] = species on record: Rattus norvegicus; assay: Change in body weight of DMBA-induced mammary carcinoma tumor bearing rats at 4 mg dose; type: functional; outline: as §7
Rattus norvegicus [19] = species on record: Rattus norvegicus; assay: Change in DMBA-induced mammary carcinoma tumor area in rats at 4 mg dose; -100-47; type: functional; outline: as §6
Rattus norvegicus [20] = species on record: Rattus norvegicus; assay: Percent unchanged DMBA-induced mammary carcinoma tumors in rats at 4 mg dose; type: functional; outline: as §2
Rattus norvegicus [21] = species on record: Rattus norvegicus; assay: Partial remission (%) of DMBA-induced mammary carcinoma tumors in rats at 4 mg dose; type: functional; outline: as §2
[22] = target: T1, Estrogen receptor (Mus musculus); assay: Percentage inhibition of uterotrophic activity at 1 ug dose; type: functional; outline: as §3
Rattus norvegicus [23] = species on record: Rattus norvegicus; assay: Complete remission (%) of DMBA-induced mammary carcinoma tumors in rats at 4 mg dose; type: functional; outline: as §4
Rattus norvegicus [24] = species on record: Rattus norvegicus; assay: Change in DMBA-induced mammary carcinoma tumor area in rats at 4 mg dose; type: functional; outline: as §6
Rattus norvegicus [25] = species on record: Rattus norvegicus; assay: Percent progressive DMBA-induced mammary carcinoma tumors in rats at 4 mg dose; type: functional; outline: as §2
[26] = target: T1, Estrogen receptor (Mus musculus); assay: Percentage inhibition of uterotrophic activity at 5 ug dose; type: functional; outline: as §3
Rattus norvegicus [27] = species on record: Rattus norvegicus; assay: Formation of new DMBA-induced mammary carcinoma tumors in rats at 4 mg dose; type: functional; outline: as §4
Rattus norvegicus [28] = species on record: Rattus norvegicus; assay: Number of DMBA-induced mammary carcinoma tumors in rats at 4 mg dose; type: functional; outline: as §4

T1 sequence (O08537 whole entry, looked up): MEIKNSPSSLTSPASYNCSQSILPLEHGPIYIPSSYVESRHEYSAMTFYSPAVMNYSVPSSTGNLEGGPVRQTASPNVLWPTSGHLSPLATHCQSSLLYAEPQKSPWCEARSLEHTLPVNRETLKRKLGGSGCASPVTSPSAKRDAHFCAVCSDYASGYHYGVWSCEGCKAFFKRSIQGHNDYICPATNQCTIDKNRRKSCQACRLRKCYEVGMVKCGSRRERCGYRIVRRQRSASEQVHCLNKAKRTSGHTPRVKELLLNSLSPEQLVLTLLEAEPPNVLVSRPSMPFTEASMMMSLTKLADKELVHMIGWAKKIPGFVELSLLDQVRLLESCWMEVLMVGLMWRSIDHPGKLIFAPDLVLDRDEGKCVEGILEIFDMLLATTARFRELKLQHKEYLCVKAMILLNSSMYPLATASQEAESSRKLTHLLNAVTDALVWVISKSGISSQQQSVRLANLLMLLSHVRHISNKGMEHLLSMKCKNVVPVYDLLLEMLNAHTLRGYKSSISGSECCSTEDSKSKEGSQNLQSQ
T1 sequence (P19785 whole entry, looked up): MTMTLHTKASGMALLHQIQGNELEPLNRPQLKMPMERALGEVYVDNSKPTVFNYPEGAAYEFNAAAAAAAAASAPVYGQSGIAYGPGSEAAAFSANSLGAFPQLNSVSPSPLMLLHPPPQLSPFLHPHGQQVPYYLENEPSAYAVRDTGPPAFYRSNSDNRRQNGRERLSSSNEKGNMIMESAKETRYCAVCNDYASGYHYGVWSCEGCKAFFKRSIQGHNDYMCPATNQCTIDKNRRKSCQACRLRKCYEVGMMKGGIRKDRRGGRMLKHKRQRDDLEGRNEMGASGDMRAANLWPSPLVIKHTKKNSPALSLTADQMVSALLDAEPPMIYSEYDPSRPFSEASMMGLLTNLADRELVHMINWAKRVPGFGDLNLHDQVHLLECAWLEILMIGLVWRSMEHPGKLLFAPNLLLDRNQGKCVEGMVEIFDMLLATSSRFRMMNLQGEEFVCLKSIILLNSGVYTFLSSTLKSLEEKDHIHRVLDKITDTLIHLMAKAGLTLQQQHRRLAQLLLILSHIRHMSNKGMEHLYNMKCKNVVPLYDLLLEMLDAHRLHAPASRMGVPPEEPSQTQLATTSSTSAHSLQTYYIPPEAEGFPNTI

inhibition [4]: 45%
inhibition [8]: 25% and 46%
Compound: CCn1c(-c2ccc(OC(C)=O)cc2)c(C)c2cc(OC(C)=O)ccc21 [ZINDOXIFENE]
Anti-uterotrophic effect [1]: 46.3 and 50.4
Static tumors (Rattus norvegicus [2]): 14%
Progressed tumors (Rattus norvegicus [3]): 55%
No. of tumors (Rattus norvegicus [5]): 33
Uterotrophic effect [6]: 19.5 and 30.5
Uterotrophic effect [7]: 14.1 and 19.6
Partial remission (Rattus norvegicus [9]): 12%
Anti-uterotrophic effect [10]: 37.8 and 33
Anti-uterotrophic effect [11]: 38.5 and 51.1
Anti-uterotrophic effect [12]: 53.5 and 33.5
New tumors (Rattus norvegicus [13]): 25
Uterotrophic effect [14]: 16.4
Change of tumor area (Rattus norvegicus [15]): -75%
Change of body weight (Rattus norvegicus [16]): 1%
Uterotrophic effect [17]: 17.9 and 21

inhibition [4]: 56%
inhibition [22]: 17%
inhibition [8]: 52%
inhibition [26]: 14%
Compound: CCc1c(-c2ccc(OC(C)=O)cc2)n(C)c2cc(OC(C)=O)ccc12
Change of body weight (Rattus norvegicus [18]): -7%
Change of tumor area (Rattus norvegicus [19]): -100%
Anti-uterotrophic effect [1]: 48.8
Static tumors (Rattus norvegicus [20]): 21%
Partial remission (Rattus norvegicus [21]): 29%
Uterotrophic effect [6]: 30
Uterotrophic effect [7]: 16.2
Complete remission (Rattus norvegicus [23]): 43%
Change of tumor area (Rattus norvegicus [24]): -88%
Progressed tumors (Rattus norvegicus [25]): 7%
Anti-uterotrophic effect [10]: 34.7
Anti-uterotrophic effect [11]: 47.6
Anti-uterotrophic effect [12]: 33.5
New tumors (Rattus norvegicus [27]): 10
Uterotrophic effect [14]: 13.2
No. of tumors (Rattus norvegicus [28]): 18
Uterotrophic effect [17]: 20.4
